Among the data in ChEMBL document CHEMBL4513216, “Probing the Open Global Health Chemical Diversity Library for Multistage-Active Starting Points for Next-Generation Antimalarials” (ACS Infect Dis, 2020) are cytotoxicity values, retold here.

Molecules are shown by their SMILES.

The nature of this data set: Toxicity liver stage against HepG2, at 10uM. The format is cell-based. On the set-up: test concentration 10 uM, cell line HepG2-A16-CD81EGFP. The conditions noted are these: human, HepG2-A16-CD81EGFP cells; read-out: INHIBITION
The essentials:
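Uninfected HepG2-A16-CD81EGFP cells, 3 × 10^3 per well, 1536-well, plated on prespotted compound at 10 μM final, parasite-free screening media added to match infected plates; puromycin 10 μM positive, DMSO 0.5% negative; run in parallel with 48 h PbLuc assay at 37 °C, 5% CO2; viability by CellTiter-Glo luminescence, normalized to controls.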
Regarding `NS(=O)(=O)c1cccnc1NCc1ccco1`, the cytotoxicity at 10 µM is -8.21%.

For `Cc1cccc(CNC[C@H]2Cn3ccnc3CO2)n1`, the cytotoxicity at 10 µM came out at 3.15%.

As for `Fc1ccc(-c2noc([C@@H]3Cc4nc[nH]c4CN3)n2)cc1`, the cytotoxicity at 10 µM was -5.9%.

For the compound `Cc1n[nH]c2c1C(c1ccc3c(c1)OCCO3)SCC(=O)N2` (configuration not stated), the cytotoxicity at 10 µM was -0.37%.

In the case of `Cc1ccc(-c2csc3c(=O)[nH]c(N4CCCC(C(N)=O)C4)nc23)cc1` (configuration not stated), the cytotoxicity at 10 µM is -3.09%.

As to `Cc1ccc(S(=O)(=O)NCC(O)c2ccoc2)s1` (configuration not stated), the cytotoxicity at 10 µM is -8.18%.

As to `CCOCC(=O)NCCn1ccc(-c2ccccn2)n1`, the cytotoxicity at 10 µM was found to be 11.4%.

Turning to `CCc1cnc(N2C[C@H]3CN(Cc4ccc(OC)cc4)C(=O)[C@H]3C2)nc1`, the cytotoxicity at 10 µM was 11.6%. To `Cc1cc(CN2C[C@@H]3CN(Cc4ccsc4)CCO[C@@H]3C2)no1` belongs -139%; to `COCCN1CCC2(CC1)CC(CC(N)=O)c1ccc(F)cc12` (configuration not stated), 8.98%; to `O=C(c1cnccn1)N1CCCC2(CCCN2Cc2cccnc2)C1` (configuration not stated), -1.01%. With `COc1cc(CO)c(OC)c2c1OCO2` the figure was -2.93%; with `CC(C)c1nnc2ccc(N3CCC(C(=O)O)CC3)nn12`, -1.92%; with `CS(=O)(=O)N1CCCC12CCCN(S(=O)(=O)c1cc(F)cc(F)c1)C2` (configuration not stated), 10.9%. To `CCc1ncnc2c1CCN(C(=O)N1CCCC1)CC2` belongs 5.46%. On to `O=C(CCn1cc(Cl)cn1)Nc1ccc2c(c1)OCCO2`, for which the cytotoxicity at 10 µM was -2.18%. For the compound `Cn1nc(C(=O)N2CCOCC2)cc1C(=O)Nc1ccc(Cl)cc1Cl`, the cytotoxicity at 10 µM is -7.41%.

On to `Cc1ccc(CNC(=O)c2cc(NC(=O)C3CC3)n(C)n2)o1`, for which the cytotoxicity at 10 µM stood at 4.82%. To `CCn1ccc(NC(=O)c2cc(C)on2)n1` belongs -2.23%; to `O=C(c1cc(-c2ccco2)cs1)N1CCOCC1`, 4.81%; to `Cc1cc(-c2ccc(=O)n(C3CCN(S(C)(=O)=O)CC3)n2)c(C)o1`, 3.62%. With `O=C(O)[C@@H]1CCN(C(=O)c2ccccn2)[C@@H]1c1ccc(F)cc1` the figure was 4.16%; with `CC(C)N1CCC(c2n[nH]cc2S(C)(=O)=O)CC1`, -7.22%; with `CN(C)S(=O)(=O)N1CCC(c2ccncn2)CC1`, -20.5%. To `O=C(O)c1ccccc1CN1CCC(c2ccnc3ccnn23)CC1` belongs -37.8%; to `CC(=O)Nc1nc(C2CCN(C(=O)c3ccncc3)CC2)cs1`, -9.44%; to `COC(=O)CN1CCC(C(F)(F)F)CC1`, 8.12%. `CCCS(=O)(=O)NC(=O)c1ccc(-n2nc(C)cc2C)cc1`: the cytotoxicity at 10 µM was determined as 1.36%.

On to `O=C(NC1=NCCS1)C1CSCN1C(=O)C1CCCC1` (configuration not stated), for which the cytotoxicity at 10 µM amounted to 6.8%. To `CC(C)Cc1nc(CN2CCC(N3CCN(C)C3=O)CC2)no1` belongs 14%; to `CS(=O)(=O)CCNC(=O)N1CC2(CCCC2)c2ccccc21`, 0.883%; to `O=C(CNC(=O)c1cc(Cl)ccn1)Nc1nccs1`, -1.87%.

As to `CCC(CC)NC(=O)c1nc2n(n1)-c1ccccc1S(=O)(=O)N2`, the cytotoxicity at 10 µM is 8.3%. On to `Clc1cccnc1N1CCC(NCc2cccc3cn[nH]c23)C1` (configuration not stated), for which the cytotoxicity at 10 µM came out at 13.7%.

On to `O=C(Nc1cnn(Cc2ccc(Cl)cc2)c1)N[C@@H]1C=C[C@H](CO)C1`, for which the cytotoxicity at 10 µM is -2.96%.

In the case of `CC(C)(C)OC(=O)NCC1CCCCN1Cc1ccccn1` (configuration not stated), the cytotoxicity at 10 µM was -3.59%.

Regarding `Cc1cc(CN2CCN(C(=O)CCc3cccs3)CC2)on1`, the cytotoxicity at 10 µM was -5%.

Take `Cc1nc(C)n(CC2CCCCN2Cc2nnc(-c3ccco3)o2)n1` (configuration not stated): the cytotoxicity at 10 µM was -10.2%. With `COCc1ccccc1NC(=O)NCc1ccc(OCC2CC2)nc1` the figure was 3.88%.

As for `Cn1ccc2c(C(=O)N3CCN(C(=O)C4CCCC4)CC3)cccc21`, the cytotoxicity at 10 µM is -0.53%.

Turning to `CCOc1ncccc1NC(=O)c1cc(C)sc1C`, the cytotoxicity at 10 µM is -6.81%. With `CC(C)CC(=O)N1CCCC1c1ccsc1` (configuration not stated) the figure was 2.96%.

For `CC(C)(C(=O)NCC(=O)NCc1ccccc1)c1ccccc1F`, the cytotoxicity at 10 µM was determined as 4.63%. To `O=C(NC1CCCN(c2ccccc2F)C1)c1ccon1` (configuration not stated) belongs -6.43%. Turning to `O=C1CN(C(=O)C2CCOCC2)CCN1Cc1ccc(Cl)cc1`, the cytotoxicity at 10 µM was -146%. With `CCNC(=O)CN(Cc1ccoc1)C1CCCCC1` the figure was 7.59%. In the case of `Cc1nsc(NCc2ccc(S(=O)(=O)N(C)C(C)C)cc2)n1`, the cytotoxicity at 10 µM came out at 16.2%. With `CCCn1ccc2cc(NC(=O)CC3CCCO3)ccc21` (configuration not stated) the figure was -3.45%; with `CC(O)CN1CCN(C(=O)CCOc2ccccc2F)CC1` (configuration not stated), 3.66%; with `CCN(CC1CCCO1)S(=O)(=O)N1CCCCCC1` (configuration not stated), -1%. `Cc1nc(C2CCCN2C(=O)CCCOc2cccc(F)c2)no1` (configuration not stated): the cytotoxicity at 10 µM was 5.09%. To `FC(F)(F)COCCN1CCCC(c2noc(C3CC3)n2)C1` (configuration not stated) belongs 3.3%; to `Fc1ccc2c(c1)C(NCc1nnc3n1CCCCC3)CCCO2` (configuration not stated), -9.52%; to `CS(=O)(=O)NCCNC(=O)C1(c2cccc(Cl)c2)CC1`, 5.63%.

In the case of `CS(=O)(=O)NCC1CCCN(C(=O)Nc2cccnc2N2CCCC2)C1` (configuration not stated), the cytotoxicity at 10 µM was determined as 3.85%. To `CC(C)NC(=O)Nc1ccc(CS(=O)(=O)C(C)(C)C)cc1` belongs -1.97%; to `CC(=O)N1CCO[C@@H]2CN(S(=O)(=O)c3ccc(C)cc3)CC[C@@H]2C1`, 8.28%; to `CNC(=O)[C@H]1C[C@@H]2CCN(Cc3ccc4c(c3)OCO4)C[C@@H]2O1`, 5.79%.

With `Cc1cn2c(=O)c(-c3ccnc(NC4CCOCC4)n3)cnc2s1`, the cytotoxicity at 10 µM was -5.5%. As for `O=C(O)[C@@H]1CN(C(=O)CSCC2CC2)C[C@H]1c1ccncc1`, the cytotoxicity at 10 µM was -17.6%.

Turning to `CCc1ccc(CN2CCC(c3ccccc3C(=O)O)C2)nc1` (configuration not stated), the cytotoxicity at 10 µM worked out at 1.69%. Regarding `CCC(=O)N1CCCC(C(=O)NCc2noc(Cc3ccccc3)n2)C1` (configuration not stated), the cytotoxicity at 10 µM is -1.15%. To `COc1ccccc1-n1nc(CC(C)C)nc1Cc1nnc(N)s1` belongs 6.17%; to `CC(C)=CCN1CCN(S(=O)(=O)c2cn(C)cn2)[C@H]2CS(=O)(=O)C[C@H]21`, 0.634%. As for `O=C(c1ccc(O)cn1)N1CCOC(Cc2cccc(C(F)(F)F)c2)C1` (configuration not stated), the cytotoxicity at 10 µM was found to be 5.08%. To `COCC(=O)N1CCCN(Cc2cc(C(C)C)no2)CC1` belongs 5.97%; to `Cc1nc(CC(=O)N2CCC3(CC2)CC(=O)N(CC2CCCO2)C3)cs1` (configuration not stated), -7.85%; to `COc1cc(C)c(C2CC(=O)NCc3nc4sccn4c32)cc1C` (configuration not stated), -2.19%. With `CC(c1nccs1)N(C)Cc1ccc(CCC(C)(C)O)cc1` (configuration not stated) the figure was 2.55%; with `Oc1ccc(-c2c(-c3ccccc3)ncn2C[C@H]2CCCN2)cc1`, 17.5%; with `Cc1cc(C)n(CC(C)Nc2nc(C)nc3c2CCNC3)n1` (configuration not stated), 2.51%. On to `Cc1nc(C(C)C)cc(N2CCC3(CCC(=O)N(CC4CC4)C3)CC2)n1`, for which the cytotoxicity at 10 µM was -2.99%.

Consider `COCCN(Cc1sccc1C)C(=O)C1CCN(C(C)C)CC1`, for which the cytotoxicity at 10 µM was -2.72%. For the compound `N#Cc1cccc(C(=O)N2CCCC(C(=O)CCc3ccccc3)C2)c1` (configuration not stated), the cytotoxicity at 10 µM is 0.488%. In the case of `CS(=O)(=O)NCCC1CN(Cc2ccccc2F)CCO1` (configuration not stated), the cytotoxicity at 10 µM was -7.31%. As to `COc1nccc(N2CC[C@H](CO)[C@@H](O)C2)c1C#N`, the cytotoxicity at 10 µM is -141%. With `Cc1nccc(CNC(=O)CCc2c(C)nc3cc(O)nn3c2C)n1` the figure was -1.56%; with `Cc1ccc(CC(=O)N2CCCC(n3ccnc3C(C)C)C2)cn1` (configuration not stated), -5.11%. For the compound `CCc1nc(C2CCCN2C(=O)CCc2nc(C3CC3)no2)no1` (configuration not stated), the cytotoxicity at 10 µM is -2.66%. To `CN(Cc1ccccc1)CC(O)Cn1cnc2cc(F)ccc2c1=O` (configuration not stated) belongs -5.28%; to `CN(C)c1cc(C(=O)N2CCN(c3cc(C#N)ccn3)CC2)ccn1`, -9.27%.

As for `CC(=O)N1CCN(C(=O)CCCc2nc(C(C)C)no2)CC1`, the cytotoxicity at 10 µM was -9.34%.

For `CC(C)(C)C(=O)NCCc1ccn(-c2ccccc2)n1`, the cytotoxicity at 10 µM came to 1.76%. To `Cn1cncc1CN1CCc2nc3sccc3c(=O)n2CC1` belongs -3.75%; to `COc1ccccc1CN1C[C@@H]2COC[C@]2(COc2cccnc2)C1`, 6.24%; to `CO[C@H]1CCN(S(=O)(=O)c2cn(C)cn2)[C@H]1Cc1ccccc1`, 6.19%. To `O=C(NC1COC2(CCN(Cc3ccccn3)CC2)C1)c1ccccn1` (configuration not stated) belongs -4.74%. With `Cn1cc(CN2CCCC23CCN(C(=O)c2ccccc2)CC3)cn1` the figure was 0.613%; with `CC(=O)N1CCC2(CC1)COCCN2CCN(C)C`, -7.98%. As for `CC1c2ncc(CNC(=O)C3CC3)n2CCN1Cc1cnn(C)c1` (configuration not stated), the cytotoxicity at 10 µM is -20.2%. With `O=C1CCCN1Cc1nnc2n1CCCN(Cc1ccco1)C2`, the cytotoxicity at 10 µM is 3.24%. As for `CC1c2ncc(Cn3cccn3)n2CCN1Cc1cccnc1` (configuration not stated), the cytotoxicity at 10 µM is 6.49%. With `CC(C)NC(=O)[C@H]1C[C@@H]2[C@@H](C1)OCCN2Cc1cccs1` the figure was 10.3%; with `c1ccc(CN2CCN3C[C@H](Oc4cncnc4)C[C@H]3C2)nc1`, -99.8%. With `Cc1ccc(C(=O)N2CCC3(CC2)COC(COc2ccccn2)C3)o1` (configuration not stated) the figure was -0.954%; with `CN(C)C(=O)CN1CC[C@H]2[C@H]1CCN2c1ncccn1`, 8.28%; with `CCn1cc(-n2cc3nc(N)[nH]cc-3c2=O)cn1`, 3.15%.
